Measured values as given in ChEMBL document CHEMBL1125731, “2,3-Dihydrobenzofuran analogues of hallucinogenic phenethylamines” (J Med Chem, 1991).

Legend:
[1] = test system: Rattus norvegicus; assay: Percent of animals selecting drug liver was determined at a dose of 32.56 intraperitoneally. (No. of animals disrupted:1); format: functional
Outline: (§1)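 Male Sprague-Dawley rats (~200 g) were kept at ~80% free-feeding weight and trained on FR-50 to discriminate LSD tartrate (0.08 mg/kg ip) from saline. Test drug was given ip in saline 30 min before a session lasting until 50 responses or 5 min, unreinforced. Rats failing to make 50 responses were scored disrupted. At least eight rats were tested per dose.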

[2] = Hill coefficient as determined.
Outline: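 Rat prefrontal cortex homogenate incubated in triplicate with 0.25 nM [125I]-(R)-DOI (2000 Ci/mmol) and varying displacer concentrations, 37 °C for 15 min. The radioligand K_D was 1.34 nM. Binding curves were fitted by computer analysis. Protein was measured by Bradford.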

[3] = test system: Rattus norvegicus; assay: Percent of animals selecting drug liver was determined at a dose of 4.07 intraperitoneally. ( No. of animals disrupted:0); format: functional; outline: as §1
[4] = test system: Rattus norvegicus; assay: Percent of animals selecting drug liver was determined at a dose of 40.70 intraperitoneally. (No. of animals disrupted:4); format: functional; outline: as §1
[5] = test system: Rattus norvegicus; assay: Percent of animals selecting drug liver was determined at a dose of 8.14 intraperitoneally. (No. of animals disrupted:1); format: functional; outline: as §1
[6] = test system: Rattus norvegicus; assay: Percent of animals selecting drug liver was determined at a dose of 16.28 intraperitoneally. (No. of animals disrupted:1); format: functional; outline: as §1
[7] = test system: Rattus norvegicus; assay: Percent of animals selecting drug liver was determined at a dose of 2.03 intraperitoneally. (No. of animals disrupted:1); format: functional; outline: as §1
[8] = test system: Rattus norvegicus; assay: Percent of animals selecting drug liver was determined at a dose of 0.51 intraperitoneally. (No. of animals disrupted:0); format: functional; outline: as §1
[9] = test system: Rattus norvegicus; assay: Percent of animals selecting drug liver was determined at a dose of 1.02 intraperitoneally. (No. of animals disrupted:0); format: functional; outline: as §1
[10] = test system: Rattus norvegicus; assay: Percent of animals selecting drug liver was determined at a dose of 0.25 intraperitoneally. (No. of animals disrupted:0); format: functional; outline: as §1
[11] = test system: Rattus norvegicus; assay: Percent of animals selecting drug liver was determined at a dose of 2.03 intraperitoneally. (No. of animals disrupted:2); format: functional; outline: as §1
[12] = test system: Rattus norvegicus; assay: Percent of animals selecting drug liver was determined at a dose of 1.01 intraperitoneally. (No. of animals disrupted:0); format: functional; outline: as §1
[13] = target: Serotonin 2 (5-HT2) receptor (Rattus norvegicus, UniProt P30994+P08909+P14842); assay: Compound was evaluated for its ability to displace 0.25 nM [125I](R)-DOI from binding sites in rat frontal cortex.; format: tissue-based
[14] = test system: Rattus norvegicus; assay: Percent of animals selecting drug liver was determined at a dose of 8.16 intraperitoneally. (No. of animals disrupted:0); format: functional; outline: as §1
[15] = test system: Rattus norvegicus; assay: Percent of animals selecting drug liver was determined at a dose of 10.19 intraperitoneally. (No. of animals disrupted:0); format: functional; outline: as §1
[16] = test system: Rattus norvegicus; assay: Percent of animals selecting drug liver was determined at a dose of 12.16 intraperitoneally. (No. of animals disrupted:1); format: functional; outline: as §1
[17] = test system: Rattus norvegicus; assay: Percent of animals selecting drug liver was determined at a dose of 2.03 intraperitoneally. (No. of animals disrupted:0); format: functional; outline: as §1

**Q.** With COc1ccc(OC)c(CC(C)N)c1 (stereo not given) as the compound, how does the SDL [1] read?
**A.** 63%

**Q.** What about the Hill coefficient [2] of the same compound?
**A.** 0.92

**Q.** What about the SDL [3] of the same compound?
**A.** 38%

**Q.** And the SDL [4]?
**A.** 63%

**Q.** What about the SDL [5] of the same compound?
**A.** 38%

**Q.** What about the SDL [6] of the same compound?
**A.** 50%

**Q.** With COc1cc(CC(C)N)c(OC)cc1Br (stereo not given) [BROLAMFETAMINE] as the compound, how does the Hill coefficient [2] read?
**A.** 1.09

**Q.** With COc1cc(CC(C)N)c(OC)cc1C (stereo not given) [DOM] as the compound, how does the Hill coefficient [2] read?
**A.** 0.89

**Q.** What about the SDL [7] of the same compound?
**A.** 88%

**Q.** And the SDL [8]?
**A.** 13%

**Q.** And the SDL [9]?
**A.** 75%

**Q.** With COc1cc(Br)c2c(c1CC(C)N)CCO2 (stereo not given) as the compound, how does the Hill coefficient [2] read?
**A.** 1.06

**Q.** And the SDL [10]?
**A.** 25%

**Q.** What about the SDL [11] of the same compound?
**A.** 88%

**Q.** And the SDL [8]?
**A.** 38%

**Q.** And the SDL [12]?
**A.** 75%

**Q.** What about the Ki [13] of the same compound?
**A.** 3.1 nM

**Q.** Which Hill coefficient [2] does the source give for COc1ccc2c(c1CC(C)N)CCO2 (stereo not given) here?
**A.** 0.93

**Q.** And the SDL [14]?
**A.** 50%

**Q.** And the Ki [13]?
**A.** 146 nM

**Q.** What about the SDL [15] of the same compound?
**A.** 63%

**Q.** What about the SDL [16] of the same compound?
**A.** 88%

**Q.** What about the SDL [17] of the same compound?
**A.** 25%

**Q.** With COc1cc2c(cc1CC(C)N)OCC2 (stereo not given) as the compound, how does the Hill coefficient [2] read?
**A.** 0.91

**Q.** And the Ki [13]?
**A.** 388 nM
